From ChEMBL document CHEMBL1142338, “Design, synthesis, cytoselective toxicity, structure-activity relationships, and pharmacophore of thiazolidinone derivatives targeting drug-resistant lung cancer cells” (J Med Chem, 2008)

How the values were obtained:
NCI-H460 [1] = assay: Anticancer activity against human H460 cells; assay type: functional, cell-based
Procedure, shortened: (§1)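 H460 and the paclitaxel-resistant, P-gp-overexpressing H460taxR line were grown in RPMI 1640 with 10% heat-inactivated FCS, penicillin and streptomycin, at 37 C in 5% CO2. Cells were seeded in 96-well plates, dosed next day from DMSO stocks (DMSO <1%, matched DMSO control), and stained with sulforhodamine B at 72 h. IC50 came from four-parameter logistic fits; at least three experiments.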

[2] = Anticancer activity against human NHFB cells; assay type: ADME, cell-based
Procedure, shortened: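 Normal human fibroblasts (NHFB) were kept in DMEM with 10% heat-inactivated FCS, penicillin and streptomycin, at 37 C in 5% CO2. They were seeded in 96-well plates and treated next day, with DMSO below 1% and a matched DMSO control. Sulforhodamine B readout was at 72 h, with viability taken relative to control. IC50 came from four-parameter logistic fits; unreached values were recorded as >100 µM because of the solubility/DMSO limit.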

NCI-H460 [3] = assay: Anticancer activity against paclitaxel resistant variant human H460 cells; assay type: functional, cell-based; procedure, shortened: as §1

Row | SMILES | IC50 (NCI-H460 [1]) [µM] | IC50 [2] [µM] | IC50 (NCI-H460 [3]) [µM]
1 | COc1ccc(N=C2NC(=O)/C(=C\c3ccc(N(C)C)cc3)S2)cc1 | 2.52 | > 100 | 1.6
2 | CN(C)c1ccc(/C=C2/SC(=Nc3ccc(O)cc3)NC2=O)cc1 | 1.32 | > 100 | 1.08
3 | CN(C)c1ccc(/C=C2/SC(=Nc3ccccc3Cl)NC2=O)cc1 | 0.73 | > 100 | 0.88
4 | COc1ccc(/C=C2/S/C(=N/c3ccccc3C)NC2=O)cc1 | 1.78 | 195 | 1.7
5 | CN(C)c1ccc(/C=C2/SC(=Nc3ccccc3)NC2=O)cc1 | 0.5 | > 100 | 0.21
6 | O=C1N/C(=N\c2ccc(Cl)cc2)S/C1=C/c1ccccc1O | 1.85 | > 100 | 1.18
7 | CC(=O)Nc1ccc(/C=C2/S/C(=N/c3cccc(Cl)c3)NC2=O)cc1 | 1.19 | > 100 | 1.25
8 | Cc1ccc(N=C2NC(=O)/C(=C\c3ccc(N(C)C)cc3)S2)cc1 | 0.94 | > 100 | 0.82
9 | Cc1ccccc1/N=C1\NC(=O)/C(=C\c2ccc(N(C)C)cc2)S1 | 0.65 | > 100 | 0.54
10 | CN(C)c1ccc(/C=C2/S/C(=N/c3ccc(Cl)cc3)NC2=O)cc1 | 2.89 | > 100 | 2.93
